Results from ChEMBL document CHEMBL1157170, “Novel 5-azaindolocarbazoles as cytotoxic agents and Chk1 inhibitors” (Bioorg Med Chem, 2008).
Active and inactive are the calls of the source. The rule behind the calls is not given here.

Columns and labels:
L1210 [1] = test: Antiproliferative activity against mouse L1210 cells after 48 hrs by microculture tetrazolium assay; type: functional, cell-based; conditions: L1210, 48 h
Summary of the method: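 L1210 cells grown in RPMI 1640 with 10% fetal calf serum, 2 mM L-glutamine, penicillin/streptomycin and 10 mM Hepes (pH 7.4). Exposed for 48 h (four doubling times) to nine serial dilutions, each in triplicate. Read-out was microculture tetrazolium assay. IC50 is the concentration that cut optical density by 50% versus untreated controls.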

[2] = target: T1, Serine/threonine-protein kinase Chk1 (Homo sapiens) (UniProt O14757); test: Inhibition of human Chk1 expressed in sf9-baculovirus system at 10 uM
T1 sequence (whole entry): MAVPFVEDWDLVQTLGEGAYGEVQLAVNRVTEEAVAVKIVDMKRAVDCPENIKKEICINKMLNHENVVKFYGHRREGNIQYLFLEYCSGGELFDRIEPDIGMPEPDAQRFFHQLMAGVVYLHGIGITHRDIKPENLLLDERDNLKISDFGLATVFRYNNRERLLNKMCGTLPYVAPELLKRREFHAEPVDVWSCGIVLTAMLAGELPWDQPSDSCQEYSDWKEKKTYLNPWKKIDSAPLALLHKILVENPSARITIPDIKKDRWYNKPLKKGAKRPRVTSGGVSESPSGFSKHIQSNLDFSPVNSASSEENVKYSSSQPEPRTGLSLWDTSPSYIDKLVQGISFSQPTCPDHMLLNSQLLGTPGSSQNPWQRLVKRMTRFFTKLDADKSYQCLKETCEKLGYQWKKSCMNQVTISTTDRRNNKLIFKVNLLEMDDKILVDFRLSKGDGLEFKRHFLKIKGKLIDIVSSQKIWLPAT

[3] = target: T2, Serine/threonine-protein kinase Chk1 (Homo sapiens, UniProt O14757); test: Inhibition of human Chk1 expressed in sf9-baculovirus system
T2 sequence (O14757 whole entry): T1 sequence (whole entry)
Summary of the method: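 Kinase was GST-tagged Chk1 purified from extracts of Sf9 cells infected with a GST-Chk1 baculovirus. Assay format followed a published method.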

L1210 [4] = test: Cell cycle arrest in mouse L1210 cells by accumulation at G2M phase at 5 uM after 21 hrs by flow cytometry; type: functional
Summary of the method: (§1)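 L1210 cells at 2.5 × 10⁵ cells/mL incubated 21 h with various compound concentrations. Fixed in 70% ethanol, washed, then stained 30 min in D-PBS containing RNAse and propidium iodide. DNA content analysed by flow cytometry.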

HT-29 = test: Antiproliferative activity against human HT29 cells after 96 hrs by microculture tetrazolium assay; conditions: HT-29, 96 h
L1210 [5] = test: Toxicity against mouse L1210 cells at 20 uM; type: functional, cell-based
L1210 [6] = test: Cell cycle arrest in mouse L1210 cells by accumulation at G2M phase at 1 uM after 21 hrs by flow cytometry; type: functional; summary of the method: as §1
L1210 [7] = test: Cell cycle arrest in mouse L1210 cells by accumulation at G1 phase at 1 uM after 21 hrs by flow cytometry; type: functional; summary of the method: as §1

O=C1NC(=O)c2c1c1c3ccc(OCc4ccccc4)cc3[nH]c1c1[nH]c3ccncc3c21
IC50 (L1210 [1]): 1.1 µM | inhibition [2]: 95.9% | IC50 [3]: 0.072 µM | Activity (L1210 [4]): 43% | IC50 (HT-29): 32.4 µM

CN1C(=O)c2c(c3c4cc5c(cc4[nH]c3c3[nH]c4ccncc4c23)OCO5)C1=O
IC50 (L1210 [1]): 0.495 µM | inhibition [2]: 26.7% | IC50 (HT-29): 3.35 µM

CN(C)CCN1C(=O)c2c(c3c4cnccc4[nH]c3c3[nH]c4cc(OCc5ccccc5)ccc4c23)C1=O
IC50 (L1210 [1]): 1.4 µM | inhibition [2]: 32.7% | IC50 (HT-29): 2.9 µM

O=C1NC(=O)c2c1c1c3cnccc3[nH]c1c1[nH]c3ccc(OCc4ccccc4)cc3c21
IC50 (L1210 [1]): 1.5 µM | inhibition [2]: 90.6% | IC50 [3]: 1.32 µM | IC50 (HT-29): 7.6 µM

O=C1NC(=O)c2c1c1c3cnccc3[nH]c1c1[nH]c3ccc(O)cc3c21
IC50 (L1210 [1]): 80.7 µM | inhibition [2]: 99.1% | IC50 [3]: 0.027 µM | IC50 (HT-29): > 100 µM

CN1C(=O)c2c(c3c4cnccc4[nH]c3c3[nH]c4cc(O)ccc4c23)C1=O
IC50 (L1210 [1]): 2.7 µM | inhibition [2]: 66.6% | IC50 [3]: 5 µM | Activity (L1210 [5]): Active | IC50 (HT-29): 16.2 µM

CN(C)CCN1C(=O)c2c(c3c4cc(O)ccc4[nH]c3c3[nH]c4ccncc4c23)C1=O
IC50 (L1210 [1]): 2.6 µM | inhibition [2]: 48.9% | IC50 (HT-29): 50.9 µM

O=C1NC(=O)c2c1c1c3ccc(O)cc3[nH]c1c1[nH]c3ccncc3c21
IC50 (L1210 [1]): 3.3 µM | inhibition [2]: 98.7% | IC50 [3]: 0.014 µM | IC50 (HT-29): > 100 µM

CN1C(=O)c2c(c3c4ccccc4n([C@@H]4O[C@H](COCc5ccccc5)[C@@H](OCc5ccccc5)[C@H](OCc5ccccc5)[C@H]4OCc4ccccc4)c3c3[nH]c4ccncc4c23)C1=O
IC50 (L1210 [1]): > 100 µM | inhibition [2]: 49%

CN(C)CCN1C(=O)c2c(c3c4cc(OCc5ccccc5)ccc4[nH]c3c3[nH]c4ccncc4c23)C1=O
IC50 (L1210 [1]): 16.3 µM | inhibition [2]: 17.6% | IC50 (HT-29): 19.5 µM

CN(C)CCN1C(=O)c2c(c3c4cc5c(cc4[nH]c3c3[nH]c4ccncc4c23)OCO5)C1=O
IC50 (L1210 [1]): 0.195 µM | inhibition [2]: 6.7% | Activity (L1210 [6]): 62% | IC50 (HT-29): 1.76 µM

O=C1NC(=O)c2c1c1c3ccccc3[nH]c1c1[nH]c3ccncc3c21
IC50 (L1210 [1]): 0.6 µM | inhibition [2]: 98.6% | IC50 [3]: 5 µM | Activity (L1210 [7]): 60% | IC50 (HT-29): 1.5 µM

CN1C(=O)c2c(c3c4cnccc4[nH]c3c3[nH]c4cc(OCc5ccccc5)ccc4c23)C1=O
IC50 (L1210 [1]): 0.6 µM | inhibition [2]: 27% | IC50 (HT-29): 2 µM

CN1C(=O)c2c(c3c4ccccc4n([C@@H]4O[C@H](CO)[C@@H](O)[C@H](O)[C@H]4O)c3c3[nH]c4cc[n+](Cc5ccccc5)cc4c23)C1=O
IC50 (L1210 [1]): 12.8 µM | inhibition [2]: 51.4% | IC50 (HT-29): 63.7 µM

CC(=O)OC[C@H]1O[C@@H](n2c3ccccc3c3c4c(c5c6c[n+](Cc7ccccc7)ccc6[nH]c5c32)C(=O)N(C)C4=O)[C@H](OC(C)=O)[C@@H](OC(C)=O)[C@@H]1OC(C)=O
IC50 (L1210 [1]): 14.3 µM | inhibition [2]: 46.5% | IC50 (HT-29): > 100 µM

CN(C)CCN1C(=O)c2c(c3c4cnccc4[nH]c3c3[nH]c4ccccc4c23)C1=O
IC50 (L1210 [1]): 0.47 µM | inhibition [2]: 49.4% | IC50 (HT-29): 3.8 µM

CN1C(=O)c2c(c3c4cc(O)ccc4[nH]c3c3[nH]c4ccncc4c23)C1=O
IC50 (L1210 [1]): 11.9 µM | inhibition [2]: 38.5% | IC50 (HT-29): > 100 µM
